In ChEMBL document CHEMBL2331438, “An efficient domino reaction in ionic liquid: synthesis and biological evaluation of some pyrano- and thiopyrano-fused heterocycles” (2013):
Values after ≈ are worked out from the molar mass of the structure shown.

Columns and labels:
Escherichia coli = experiment: Antibacterial activity against Escherichia coli MTCC 443 after 24 hrs by broth microdilution method; format: functional; conditions: MTCC 443, 24 h
Streptococcus pneumoniae = experiment: Antibacterial activity against Streptococcus pneumoniae MTCC 1936 after 24 hrs by broth microdilution method; format: functional; conditions: MTCC 1936, 24 h
Bacillus subtilis = experiment: Antibacterial activity against Bacillus subtilis MTCC 441 after 24 hrs by broth microdilution method; format: functional; conditions: MTCC 441, 24 h
[1] = Antioxidant activity assessed as ascorbic acid equivalent ferric ion reducing activity per 100 gram at 200 ug/ml by FRAP assay; format: functional
Aspergillus fumigatus = experiment: Antifungal activity against Aspergillus fumigatus MTCC 3008 after 48 hrs by broth microdilution method; format: functional; conditions: MTCC 3008, 48 h
Vibrio cholerae = experiment: Antibacterial activity against Vibrio cholerae MTCC 3906 after 24 hrs by broth microdilution method; format: functional; conditions: MTCC 3906, 24 h
Candida albicans = experiment: Antifungal activity against Candida albicans MTCC 227 after 48 hrs by broth microdilution method; format: functional; conditions: MTCC 227, 48 h
[2] = test system: Mycobacterium tuberculosis; experiment: Antimycobacterial activity against Mycobacterium tuberculosis H37Rv at 250 ug/ml; format: functional
Outline: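 M. tuberculosis H37Rv tested on L.J. (Löwenstein–Jensen) medium.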

Salmonella typhi = experiment: Antibacterial activity against Salmonella typhi MTCC 98 after 24 hrs by broth microdilution method; format: functional, Salmonella enterica subsp. enterica serovar Typhi; conditions: Salmonella enterica, MTCC 98, 24 h
Clostridium tetani = experiment: Antibacterial activity against Clostridium tetani MTCC 449 after 24 hrs by broth microdilution method; format: functional; conditions: MTCC 449, 24 h

Cc1cccc2cc3c(nc12)SC[C@@H]1COc2c(c(-c4ccccc4)nn2-c2ccccc2)[C@H]31
MIC (Escherichia coli): 100 mg/L (≈ 217 µM) | MIC (Streptococcus pneumoniae): 200 mg/L (≈ 433 µM) | MIC (Bacillus subtilis): 200 mg/L (≈ 433 µM) | Activity [1]: 101 mmol | MIC (Aspergillus fumigatus): > 1000 mg/L | MIC (Vibrio cholerae): 200 mg/L (≈ 433 µM) | MIC (Candida albicans): > 1000 mg/L | inhibition at 250 µg/mL [2]: 9% | MIC (Salmonella typhi): 125 mg/L (≈ 271 µM) | MIC (Clostridium tetani): 125 mg/L (≈ 271 µM)

Cc1ccc(-n2nc(C)c3c2OC[C@H]2COc4ccc5c(C)cc(=O)oc5c4[C@@H]32)cc1
MIC (Escherichia coli): 200 mg/L (≈ 483 µM) | MIC (Streptococcus pneumoniae): 250 mg/L (≈ 603 µM) | MIC (Bacillus subtilis): 250 mg/L (≈ 603 µM) | Activity [1]: 213 mmol | MIC (Aspergillus fumigatus): 250 mg/L (≈ 603 µM) | MIC (Vibrio cholerae): 200 mg/L (≈ 483 µM) | MIC (Candida albicans): 1000 mg/L (≈ 2410 µM) | inhibition at 250 µg/mL [2]: 32% | MIC (Salmonella typhi): 250 mg/L (≈ 603 µM) | MIC (Clostridium tetani): 200 mg/L (≈ 483 µM)

Cc1nn(-c2ccccc2Cl)c2c1[C@@H]1c3cc4cccc(C)c4nc3SC[C@@H]1C(C)(C)O2 (single isomer, unassigned)
MIC (Escherichia coli): 200 mg/L (≈ 433 µM) | MIC (Streptococcus pneumoniae): 250 mg/L (≈ 541 µM) | MIC (Bacillus subtilis): 250 mg/L (≈ 541 µM) | Activity [1]: 115 mmol | MIC (Aspergillus fumigatus): 500 mg/L (≈ 1080 µM) | MIC (Vibrio cholerae): 200 mg/L (≈ 433 µM) | MIC (Candida albicans): 250 mg/L (≈ 541 µM) | inhibition at 250 µg/mL [2]: 50% | MIC (Salmonella typhi): 100 mg/L (≈ 216 µM) | MIC (Clostridium tetani): 100 mg/L (≈ 216 µM)

Cc1nn(-c2ccccc2Cl)c2c1[C@@H]1c3c(ccc4c(C)cc(=O)oc34)OC[C@@H]1CO2
MIC (Escherichia coli): 125 mg/L (≈ 287 µM) | MIC (Streptococcus pneumoniae): 100 mg/L (≈ 230 µM) | MIC (Bacillus subtilis): 62.5 mg/L (≈ 144 µM) | Activity [1]: 200 mmol | MIC (Aspergillus fumigatus): > 1000 mg/L | MIC (Vibrio cholerae): 250 mg/L (≈ 575 µM) | MIC (Candida albicans): 1000 mg/L (≈ 2300 µM) | inhibition at 250 µg/mL [2]: 30% | MIC (Salmonella typhi): 100 mg/L (≈ 230 µM) | MIC (Clostridium tetani): 200 mg/L (≈ 460 µM)

Cc1nn(-c2ccccc2)c2c1[C@@H]1c3c(ccc4c(C)cc(=O)oc34)OC[C@@H]1C(C)(C)O2
MIC (Escherichia coli): 250 mg/L (≈ 583 µM) | MIC (Streptococcus pneumoniae): 200 mg/L (≈ 467 µM) | MIC (Bacillus subtilis): 200 mg/L (≈ 467 µM) | Activity [1]: 146 mmol | MIC (Aspergillus fumigatus): 200 mg/L (≈ 467 µM) | MIC (Vibrio cholerae): 250 mg/L (≈ 583 µM) | MIC (Candida albicans): 1000 mg/L (≈ 2330 µM) | inhibition at 250 µg/mL [2]: 65% | MIC (Salmonella typhi): 250 mg/L (≈ 583 µM) | MIC (Clostridium tetani): 500 mg/L (≈ 1170 µM)

Cc1nn(-c2cc(Cl)ccc2Cl)c2c1[C@@H]1c3c(ccc4c(C)cc(=O)oc34)OC[C@@H]1CO2
MIC (Escherichia coli): 125 mg/L (≈ 266 µM) | MIC (Streptococcus pneumoniae): 200 mg/L (≈ 426 µM) | MIC (Bacillus subtilis): 200 mg/L (≈ 426 µM) | Activity [1]: 184 mmol | MIC (Aspergillus fumigatus): > 1000 mg/L | MIC (Vibrio cholerae): 100 mg/L (≈ 213 µM) | MIC (Candida albicans): 250 mg/L (≈ 533 µM) | inhibition at 250 µg/mL [2]: 28% | MIC (Salmonella typhi): 250 mg/L (≈ 533 µM) | MIC (Clostridium tetani): 250 mg/L (≈ 533 µM)

Cc1nn(-c2cccc(Cl)c2)c2c1[C@@H]1c3cc4cccc(C)c4nc3SC[C@@H]1CO2
MIC (Escherichia coli): 250 mg/L (≈ 576 µM) | MIC (Streptococcus pneumoniae): 250 mg/L (≈ 576 µM) | MIC (Bacillus subtilis): 250 mg/L (≈ 576 µM) | Activity [1]: 125 mmol | MIC (Aspergillus fumigatus): 200 mg/L (≈ 461 µM) | MIC (Vibrio cholerae): 200 mg/L (≈ 461 µM) | MIC (Candida albicans): 1000 mg/L (≈ 2300 µM) | inhibition at 250 µg/mL [2]: 82% | MIC (Salmonella typhi): 500 mg/L (≈ 1150 µM) | MIC (Clostridium tetani): 200 mg/L (≈ 461 µM)

Cc1nn(-c2ccccc2)c2c1[C@@H]1c3c(ccc4c(C)cc(=O)oc34)OC[C@@H]1CO2
MIC (Escherichia coli): 250 mg/L (≈ 624 µM) | MIC (Streptococcus pneumoniae): 250 mg/L (≈ 624 µM) | MIC (Bacillus subtilis): 500 mg/L (≈ 1250 µM) | Activity [1]: 120 mmol | MIC (Aspergillus fumigatus): > 1000 mg/L | MIC (Vibrio cholerae): 250 mg/L (≈ 624 µM) | MIC (Candida albicans): > 1000 mg/L | inhibition at 250 µg/mL [2]: 65% | MIC (Salmonella typhi): 200 mg/L (≈ 499 µM) | MIC (Clostridium tetani): 250 mg/L (≈ 624 µM)

Cc1nn(-c2ccc(Cl)c(Cl)c2)c2c1[C@@H]1c3cc4cccc(C)c4nc3SC[C@@H]1CO2
MIC (Escherichia coli): 250 mg/L (≈ 534 µM) | MIC (Streptococcus pneumoniae): 62.5 mg/L (≈ 133 µM) | MIC (Bacillus subtilis): 200 mg/L (≈ 427 µM) | Activity [1]: 61.7 mmol | MIC (Aspergillus fumigatus): 1000 mg/L (≈ 2130 µM) | MIC (Vibrio cholerae): 250 mg/L (≈ 534 µM) | MIC (Candida albicans): 500 mg/L (≈ 1070 µM) | inhibition at 250 µg/mL [2]: 38% | MIC (Salmonella typhi): 250 mg/L (≈ 534 µM) | MIC (Clostridium tetani): 250 mg/L (≈ 534 µM)

Cc1nn(-c2ccccc2)c2c1[C@@H]1c3cc4cccc(C)c4nc3SC[C@@H]1C(C)(C)O2 (single isomer, unassigned)
MIC (Escherichia coli): 200 mg/L (≈ 468 µM) | MIC (Streptococcus pneumoniae): 100 mg/L (≈ 234 µM) | MIC (Bacillus subtilis): 250 mg/L (≈ 585 µM) | Activity [1]: 83.5 mmol | MIC (Aspergillus fumigatus): 1000 mg/L (≈ 2340 µM) | MIC (Vibrio cholerae): 125 mg/L (≈ 292 µM) | MIC (Candida albicans): > 1000 mg/L | inhibition at 250 µg/mL [2]: 49% | MIC (Salmonella typhi): 100 mg/L (≈ 234 µM) | MIC (Clostridium tetani): 100 mg/L (≈ 234 µM)
